T cell HTS – T cell immune modulation candidate; 2C CD8+ T cell-vesicle binding, flow cytometry; active compounds read low; hit rate 0.068% among 330,000; response (vesicle binding), % at 7 µM;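 active means response, share of CD8 T cells binding vesicles, and their 90th percentile fluorescence all below set limits, cut at about 80% in these data, passing the limit was not always enough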;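 further: values below 100% mean blocked vesicle binding to the CD8+ T cells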
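Read-out – percent CD8+ FL2 mean versus row control · System – murine 2C transgenic CD8+ T lymphocytes · Times – 1.5 h cell–vesicle binding at 37 °C, then 20 min icy labelling · Control set – naked vesicles low, QL9 vesicles with vehicle high · Detection – cytometric PE anti-B7-1 and Alexa647 anti-CD8 signals after 1% paraformaldehyde fixation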
MPTP block – blocks calcium-induced mitochondrial swelling; isolated mouse mitochondria, Ca2+ swelling absorbance, 30 min; inhibition, % at 10 µM; hit rate 1.4% among 360,000; AID 602449;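 active means inhibition of 50% or more, scaled per plate between neutral and stimulator controls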;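 further: 0% = DMSO wells given calcium and 100% = 1 mM EGTA wells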
B2AR ag – agonists of human beta-2 adrenergic receptor inducing internalization; hit rate 0.43% among 340,000; response, % (test concentration not listed); AID 504454; Am2.2-beta2AR cells, FAP receptor internalization, flow cytometry;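 active means response above a set limit, near 3 SD of response in nonfluorescent compounds, cut at about 42% in these data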
Target sequence (P07550 whole entry, looked up): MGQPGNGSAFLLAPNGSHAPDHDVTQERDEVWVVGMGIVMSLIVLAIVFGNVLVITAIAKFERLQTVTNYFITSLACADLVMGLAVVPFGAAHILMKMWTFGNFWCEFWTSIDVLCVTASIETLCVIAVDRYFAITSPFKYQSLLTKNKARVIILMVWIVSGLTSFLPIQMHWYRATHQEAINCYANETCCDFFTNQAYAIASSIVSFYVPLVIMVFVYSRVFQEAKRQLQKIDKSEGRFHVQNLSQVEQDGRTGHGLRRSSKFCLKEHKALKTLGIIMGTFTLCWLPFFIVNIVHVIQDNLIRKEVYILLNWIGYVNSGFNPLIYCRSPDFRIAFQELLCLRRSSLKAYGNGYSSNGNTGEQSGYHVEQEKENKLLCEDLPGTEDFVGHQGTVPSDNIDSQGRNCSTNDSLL
V-ATPase pHluor – yeast V-ATPase proton transport regulation by pHLuorin; response, % at 10 µM; hit rate 0.37% among 350,000; S. cerevisiae, pHLuorin cytosolic pH fluorescence; in the data active means response mostly above about 7.3%, no sharp cut-off; inactive means mostly below about 5.4%; further: actives read high
Granule exo inh – blocks lytic granule exocytosis | hit rate 0.66% among 360,000 | AID 651702 | inhibition, % at 10 µM | TALL-104 LAMP-1 surface exposure, flow cytometry; cells stimulated with thapsigargin and PMA;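 active means inhibition above about 55%, limit read from the data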
rCAG RNA binder – r(CAG) repeat RNA binding | TO-PRO-1 dye displacement fluorescence | inhibition, % at 3 µM | hit rate 1.3% among 370,000;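 active means inhibition above the plate cutoff, the mean of all test compounds on that plate plus 3 SD, cut at about 35% in these data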;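 further: 0% = DMSO alone and 100% = 100 µM mitoxantrone as full dye displacement; higher means more dye released from RNA so lower well fluorescence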
rCAG binder conf – r(CAG) RNA repeat binding, confirmation. shares compounds with rCAG RNA binder. TO-PRO-1 dye displacement fluorescence. inhibition, % at 3 µM. hit rate 70% among 4,300;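 active means inhibition above a per-plate cutoff, the mean inhibition of sample wells plus 3 SD, cut at about 35% in these data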;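 further: loss of TO-PRO-1 fluorescence as compound displaces dye from 1x1 AA loop RNA; 0% = DMSO only wells and 100% = 100 µM mitoxantrone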
DNA CAG counter – counter-screen for rCAG RNA binders: DNA CAG dye complex inhibitors. d(CAG) DNA oligo TO-PRO-1 dye displacement, fluorescence. hit rate 94% among 4,300. inhibition, % at 3 µM. shares compounds with rCAG RNA binder;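 active means inhibition above its plate's cutoff, the mean test-well inhibition plus 3 SD, cut at about 4.8% in these data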;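 further: 0% = DNA dye mix with DMSO and 100% = 100 µM mitoxantrone; hits displace the dye from DNA and so lower well fluorescence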
Numbers without * were called inactive; i = inactive; x = not tested or not shown. Most compounds without a hit are left out; they make up all but 3.8% or so of the library.

SMILES	T cell HTS	MPTP block	B2AR ag	V-ATPase pHluor	Granule exo inh	rCAG RNA binder	rCAG binder conf	DNA CAG counter
O=C(Nc1ccc(S(=O)(=O)Nc2nccs2)cc1)c1nn(-c2ccccc2)ccc1=O	240	-2	58*	2	11	43*	55*	26*
O[C@H](COc1cccc(Cl)c1)CN1CCC(C(O)(c2ccccc2)c2ccccc2)CC1	x	x	x	x	x	-1	x	x
COc1cc(NS(=O)(=O)c2ccc(N/C=C(\C=O)c3nc4ccccc4o3)cc2)nc(OC)n1	215	3	-11	-2	-1	35*	39*	11*
COc1ccc(CN(C(=O)COc2ccc(C)c(C)c2)C2CCS(=O)(=O)C2)cc1OC (stereo not drawn)	356	-2	-1	-2	-6	1	x	x
CCOc1ccc(-n2c(SCC(=O)Nc3ccc(S(=O)(=O)Nc4nccs4)cc3)nnc2-c2ccco2)cc1	x	x	x	x	x	68*	69*	28*
CCc1nnc(NS(=O)(=O)c2ccc(N/C=C(\C=O)c3nc4cc(Cl)ccc4o3)cc2)s1	435	8	-135	3	0	42*	76*	40*
O=C(NC1CCCCN(Cc2cccc(C(F)(F)F)c2)C1=O)c1ccc(F)cc1 (stereo not drawn)	x	x	x	x	x	-3	x	x
O=S(=O)(NCCSc1ccccc1)c1ccc(F)cc1	220	0	-1	1	-2	-2	x	x
CC(=O)Nc1ccc(S(=O)(=O)Nc2nc3ccccc3nc2Nc2ccc(O)c(C(=O)O)c2)cc1	198	-1	8	3	0	46*	25	4
CCCCCCCCN1C(=O)[C@@H](CC(=O)NCc2cccc(C(F)(F)F)c2)C[C@@]2(C(=O)OC)C1=C[C@H](COCc1ccccc1)O[C@@H]2C	x	x	x	x	x	5	x	x
Cc1cc(C)c(Nc2cc(S(=O)(=O)O)c(N)c3c2C(=O)c2ccccc2C3=O)c(C)c1	341	20	2	-2	-12	94*	93*	79*
Cc1ccccc1NC(=O)[C@H]1CC(=O)O[C@@H]1c1ccccc1	x	x	x	x	x	2	x	x
O=C(O)c1ccc(N/N=C/c2ccc(OC(=O)c3ccccc3Cl)cc2)cc1	474	-10	6	4	-1	81*	68*	28*
O=c1cc(CSc2ccccc2)[nH]c2ccccc12	223	7	-5	-2	-9	1	x	x
CC(=O)c1cccc(NC(=O)C(OC(=O)c2cccs2)c2ccccc2)c1 (stereo not drawn)	198	2	-5	-5	2	7	x	x
CC1OC(Oc2ccc3ccc(=O)oc3c2-c2c(O)ccc3cc(Oc4ccc5ccc(=O)oc5c4)c(=O)oc23)C(O)C(O)C1O (stereo not drawn)	826	2	9	-5	7	38*	24	8.7*
Cc1ccc([C@H]2C(C(=O)O)=CC[C@@H](c3ccc(Cl)cc3)N2S(=O)(=O)c2ccc(C)cc2)cc1	272	1	11	2	1	80*	80*	47*
CCOc1ccccc1C(=O)Nc1ccc(S(=O)(=O)Nc2cc(OC)nc(OC)n2)cc1	475	0	6	3	-1	51*	28	7.6*
Cc1ccc(-n2c(SCC(=O)Nc3ccc(S(=O)(=O)Nc4nccs4)cc3)nnc2-c2cccs2)cc1	x	x	x	x	x	71*	67*	25*
CC1CCc2c(sc(NC(=O)c3ccccc3C(=O)O)c2C#N)C1 (stereo not drawn)	143	-2	-9	-5	0	-1	x	x
COC(=O)[C@]12C[C@H](CC(=O)N3CCC(c4ccccc4)CC3)C(=O)N(Cc3ccco3)C1=C[C@H](COCc1ccccc1)O[C@@H]2C	x	x	x	x	x	10	x	x
COC(=O)CSc1nnc([C@H](Cc2ccccc2)NC(=O)OC(C)(C)C)o1	293	0	5	4	6	-8	x	x
O=S(=O)(c1ccc(Br)cc1Cl)N1CCN(CCO)CC1	194	-2	-7	4	8	-3	x	x
Cc1cccc(/C=N/n2c(COc3ccccc3)n[nH]c2=S)c1	178	0	-16	-7	-4	22	x	x
O=C(NC1CC1)c1c[nH]c2ccc(S(=O)(=O)Nc3cccc(C(F)(F)F)c3)cc2c1=O	448	-3	-2	3	-3	36*	30	6.0*
SMILES	T cell HTS	MPTP block	B2AR ag	V-ATPase pHluor	Granule exo inh	rCAG RNA binder	rCAG binder conf	DNA CAG counter
CCCCC[C@@H]1C=C(C(=O)O)[C@H](c2ccc(OC)c(OC)c2)N1S(=O)(=O)c1ccc(C)cc1	0	0	4	-1	-2	50*	44*	14*
Cc1cccc(-c2n[nH]c(=S)n2/N=C/C=C/c2ccco2)c1	261	4	5	0	4	43*	26	13*
COc1ccc(S(=O)(=O)Nc2ccccc2)cc1	332	6	3	-3	-3	2	x	x
O=C(CSc1nnc(-c2cccnc2)n1-c1ccccc1)Nc1ccc2c(c1)OCCO2	x	x	x	x	x	0	x	x
C/C(=N\NC(=O)c1cc(O)ccc1O)c1cccc(NC(=O)c2cccc(Cl)c2)c1	254	-1	5	5	-1	45*	22	8.4*
O=C(N/N=C/C(Cl)=C/c1ccc([N+](=O)[O-])cc1)C(=O)Nc1ccccc1C(=O)O	506	11	5	-5	-8	52*	46*	19*
CCOc1ccc2sc(NS(=O)(=O)c3ccc(OC)c(OC)c3)nc2c1	311	-1	4	-4	-2	52*	26	5.9*
CC(C)C[C@@H]1COc2cc(N3CCOCC3)ccc2S(=O)(=O)N1	x	x	x	x	x	-1	x	x
O=C(CSc1nnc(SCc2cccc3ccccc23)s1)Nc1ccc(Oc2ccccc2)cc1	x	x	x	x	x	12	x	x
O=C(O)c1cccc(NC(=S)N/N=C/c2ccccc2OCc2ccc(Br)cc2)c1	353	8	40	0	-5	80*	85*	55*
O=C(O)c1ccc(Cl)c(S(=O)(=O)N(Cc2ccccc2)c2ccccc2Cl)c1	101	3	-8	1	-6	73*	68*	22*
Nc1ccc2nc(SCc3ccc([N+](=O)[O-])cc3)sc2c1	623	0	11	0	1	x	x	x
CCOC(=O)c1sc(N2C(=O)C(O)=C(C(=O)c3ccc(C)o3)C2c2ccc(OC)c(OC)c2)nc1C (stereo not drawn)	451	-1	16	1	-1	33	x	x
O=C(Nc1nc2ncccn2c1-c1ccc(F)cc1)c1ccccc1	x	x	x	x	x	4	x	x
COc1cc(C=Nn2c(-c3cc(-c4ccccc4)n[nH]3)n[nH]c2=S)ccc1OC(C)=O	x	x	x	x	x	58*	44*	13*
O=C(/C=C/c1cccs1)Nc1sc2c(c1C(=O)O)CCCC2	226	-2	4	1	8	53*	28	6.7*
